In brackets after ≈: the same amount, converted by molar mass. Activity calls are given as the source filed them. The calls are words filed in the database; no cut-off is given here.
Assays:
Assay type in all cases: functional
Nonomuraea [1] = assay: Microbicidal activity against Nonomuraea sp. ATCC 39727 at 5000 ug/ml after 24 hrs
Outline: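 MBC: sonicated mycelium was grown in SM flasks for three generations, then given increasing antibiotic concentrations for a further 24 h. It was washed with physiological saline, diluted and plated on antibiotic-free SM agar for about 15 days at 28°C to give the surviving fraction. Under 0.1% survival counted as bactericidal; mean of three experiments.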

Nonomuraea [2] = assay: Antimicrobial activity against Nonomuraea sp. ATCC 39727 selected after 12 ug/ml of compound exposure
Outline: (§1)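 Exponential-phase mycelium (about 48 h, 28°C, shaken, in SM) was exposed to the inducing glycopeptide for 24 h. It was then harvested, suspended in 0.9% NaCl and sonicated. Up to 10⁷ CFU were spread on SM agar with a glycopeptide concentration series and incubated 15 days at 28°C. MIC was taken from the population analysis profile as the concentration inhibiting 99.99% of colonies. Values are the mean of three independent experiments.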

[3] = test system: Actinoplanes teichomyceticus; assay: Antimicrobial activity against Actinoplanes teichomyceticus
Nonomuraea [4] = assay: Antimicrobial activity against Nonomuraea sp. ATCC 39727
Outline: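 MIC taken from population analysis profiles. Sonicated mycelium from exponential-phase SM cultures (about 48 h, 28°C, shaken) was suspended in 0.9% NaCl. Up to 10⁷ CFU were spread per SM agar plate containing a range of glycopeptide concentrations and incubated 15 days at 28°C. Colonies were counted for the surviving fraction. MIC is the concentration inhibiting 99.99% of the population; mean of three independent experiments.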

Nonomuraea [5] = assay: Antimicrobial activity against Nonomuraea sp. ATCC 39727 selected after 0.25 ug/ml of teicoplanin exposure; outline: as §1
Streptomyces coelicolor = assay: Antimicrobial activity against Streptomyces coelicolor
Nonomuraea [6] = assay: Antimicrobial activity against Nonomuraea sp. ATCC 39727 selected after 0.5 ug/ml of A40926 exposure; outline: as §1
Nonomuraea [7] = assay: Antimicrobial activity against vanY-deficient Nonomuraea sp. ATCC 39727
Outline: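 The ΔvanY mutant replaces the vanY coding sequence with the aac(3)IV cassette. Its sonicated exponential-phase mycelium (SM, 28°C, about 48 h) was plated, up to 10⁷ CFU, on SM agar carrying graded glycopeptide concentrations and incubated 15 days at 28°C. MIC is the concentration inhibiting 99.99% of the population, read from the population analysis profile.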

Streptomyces venezuelae = assay: Antimicrobial activity against Streptomyces venezuelae ATCC 10595 harboring vanY gene
Outline: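 Population analysis profile: 10⁷ spores of each strain were plated on MYM agar containing graded antibiotic levels and incubated 3 days. Surviving colonies were counted, and MIC was taken as the concentration inhibiting growth of 99.99% of the population.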

## NC[C@H]1O[C@H](O[C@H]2[C@H](O)[C@@H](O[C@H]3O[C@H](CO)[C@@H](O)[C@H](N)[C@H]3O)[C@H](N)C[C@@H]2N)[C@H](O)[C@@H](O)[C@@H]1O
Nonomuraea [1]
  Activity: Active

## CN[C@H](CC(C)C)C(=O)N[C@H]1C(=O)N[C@@H](CC(N)=O)C(=O)N[C@H]2C(=O)N[C@H]3C(=O)N[C@H](C(=O)N[C@H](C(=O)O)c4cc(O)cc(O)c4-c4cc3ccc4O)[C@H](O)c3ccc(c(Cl)c3)Oc3cc2cc(c3O[C@@H]2O[C@H](CO)[C@@H](O)[C@H](O)[C@H]2O[C@H]2C[C@](C)(N)[C@H](O)[C@H](C)O2)Oc2ccc(cc2Cl)[C@H]1O [VANCOMYCIN]
Nonomuraea [2]
  MIC: 20 µg/mL (≈ 13.8 µM)
[3]
  MIC: 90 µg/mL (≈ 62.1 µM)
Nonomuraea [4]
  MIC: 19.5 µg/mL (≈ 13.5 µM)
Nonomuraea [5]
  MIC: 27 µg/mL
Nonomuraea [1]
  Activity: inactive
Streptomyces coelicolor
  MIC: 100 µg/mL (≈ 69 µM)
Nonomuraea [6]
  MIC: 35 µg/mL (≈ 24.2 µM)
Nonomuraea [7]
  MIC: 4 µg/mL (≈ 2.76 µM)
Streptomyces venezuelae
  Activity: inactive

— ChEMBL document CHEMBL1255482, “Novel mechanism of glycopeptide resistance in the A40926 producer Nonomuraea sp. ATCC 39727” (2010)
